Bioassay records: PubChem BioAssay, Johns Hopkins Ion Channel Center
Shown are actives, neighbours in structure and some others; about 3.5% of the full set was active somewhere.
MrgX1 antagonist: human MrgX1 receptor antagonism, primary screen; hit rate 1.3% among 310,000; AID 588676; B-score at 10 µM; MRGX1-HEK293 calcium flux, Fluo-4, BAM8-22 antagonism; stronger effect = lower value; Q96LB2;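 active means calcium-response B-score plate-corrected more than 3 library SD below zero, starting fluorescence within 5 deviations, no agonist response on first addition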;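 further: peak minus trough fluorescence over baseline after final BAM8-22 challenge near maximal dose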
Target sequence (Q96LB2 whole entry, looked up): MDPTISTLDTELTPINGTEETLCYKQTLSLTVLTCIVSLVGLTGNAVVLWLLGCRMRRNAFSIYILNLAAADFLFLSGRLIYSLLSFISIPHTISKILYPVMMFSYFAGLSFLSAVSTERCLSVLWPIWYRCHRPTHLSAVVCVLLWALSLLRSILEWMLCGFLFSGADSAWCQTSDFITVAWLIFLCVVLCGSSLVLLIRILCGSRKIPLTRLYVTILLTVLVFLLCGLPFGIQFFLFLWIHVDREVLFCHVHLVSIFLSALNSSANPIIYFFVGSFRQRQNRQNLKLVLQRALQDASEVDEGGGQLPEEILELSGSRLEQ
MrgX1 allo act: human MrgX1 positive allosteric modulation, primary screen; AID 588675; B-score at 10 µM; MrgX1-HEK293, Fluo-4 calcium flux, FDSS; stronger effect = higher value; hit rate 0.63% among 310,000;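 active means plate-corrected calcium response at least 3 library SD above typical, normal starting fluorescence, not activating the receptor alone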;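 further: compound read alongside a low EC10 to EC30 dose of BAM8-22 agonist; peak minus trough fluorescence over baseline measured at the second addition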
MrgX1 ag: activates human MrgX1 receptor signaling; Q96LB2; MrgX1-HEK293 cells, Fluo-4 calcium fluorescence, agonist mode; stronger effect = higher value; B-score at 10 µM; hit rate 0.44% among 310,000; AID 588627;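 active means calcium response B-score plate-corrected fluorescence ratio at least 3 library SD, with starting fluorescence B-score inside 5 SD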
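System: HEK293 cells stably expressing human MrgX1 receptor; Dosing: test compound in the initial addition of three; Schedule: overnight plating, then 30 min 37 °C plus 30 min room-temperature dye loading; Detection: kinetic calcium dye fluorescence, Fluo-4 NW; Controls: per-plate positive and negative controls for Z′ factor.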
RGS4 inh: human RGS4 inhibition. P49798. B-score at 10 µM. HEK293 M3R/RGS4 inducible, Fluo-4 calcium flux; stronger effect = higher value; triggered by carbachol at its EC20. AID 463165. hit rate 0.45% among 310,000;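 active means B-score, a plate-corrected calcium signal, over three deviations above library mean, with baseline fluorescence within five deviations of library mean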;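 further: RGS4 expression induced by doxycycline in cells with stable M3 receptor; B-score is computed from the integrated fluorescence ratio over baseline after carbachol; higher B-score means a larger calcium signal and so more RGS4 inhibition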
Target sequence (P49798 whole entry, looked up): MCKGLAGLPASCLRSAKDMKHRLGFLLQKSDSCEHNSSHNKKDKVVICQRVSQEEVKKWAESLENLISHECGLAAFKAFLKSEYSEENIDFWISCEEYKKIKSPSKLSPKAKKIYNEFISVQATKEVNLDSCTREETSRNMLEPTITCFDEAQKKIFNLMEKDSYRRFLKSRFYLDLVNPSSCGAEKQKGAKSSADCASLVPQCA
RGS4 act: potentiators or activators of RGS4; HEK293 M3R/inducible RGS4, carbachol calcium flux Fluo4; stronger effect = lower value; B-score at 10 µM; hit rate 0.92% among 310,000; AID 463111;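 active means B-score of the integrated calcium signal more than 4 SD below the library mean, with starting fluorescence not abnormally high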;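 further: negative B-score means reduced calcium response which marks RGS4 activation or potentiation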
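Assay system: HEK293 FlpIn-TREx cells, stable M3R, doxycycline-inducible RGS4 / Probe or stimulus: carbachol, ECmax concentration / Times: overnight RGS4 induction, 30 min dye load 37 °C, 20 min compound RT / Signal: kinetic calcium fluorescence imaging with Fluo4-AM dye, 2 µM / Measure: Agonist-evoked peak-minus-minimum fluorescence over baseline, integrated ratio, B score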
RGS4 inh valid: RGS4 inhibitor validation; hit rate 65% among 1,700; AID 492999; shares compounds with RGS4 inh; calcium response, % at 10 µM; HEK293 M3R/RGS4, carbachol calcium Fluo-4 fluorescence; carbachol added at its EC20; 0 = buffer wells, 100 = carbachol control;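 active means duplicate-averaged calcium response above the buffer-only control mean plus 5 SD of those controls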;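 further: integrated fluorescence ratio F max minus min over baseline F0; higher response in RGS4-induced cells means RGS4 inhibition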
RGS4 uninduced: counter-screen for RGS4 inhibitors: effect in non-induced cells | shares compounds with RGS4 inh | HEK293 M3R non-induced, carbachol calcium Fluo-4; submaximal (EC20) carbachol stimulus; buffer wells 0%, carbachol control wells 100% | activity (percent), % at 10 µM | hit rate 20% among 1,900 | AID 493000; call rule not given here;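 further: RGS4 induction absent so cells express M3R without RGS4; higher means more calcium signal and flags a non-specific hit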
M3R basal Ca ctr: second counter-screen for RGS4 inhibitors: non-induced cells without carbachol | shares compounds with RGS4 inh | HEK293 M3R/RGS4 non-induced, Fluo-4 calcium, no carbachol; normalised: buffer wells 0%, carbachol wells 100% | calcium response (agonist-mode artifact), % at 10 µM | hit rate 22% among 1,900 | AID 493001;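 active means duplicate-averaged calcium rise in uninduced cells above buffer wells' mean plus 5 SD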
A number is an active result.

Screening Cc1ccc(Cc2cc(-c3ccc(C)cc3)n[nH]c2=O)cc1 returned MrgX1 antagonist inactive, MrgX1 allo act inactive, MrgX1 ag inactive, RGS4 inh inactive, RGS4 act inactive, RGS4 uninduced inactive and M3R basal Ca ctr inactive.
`Cc1ccc(C2C(C#N)=C(N)Oc3cc(C)oc(=O)c32)o1` (configuration not stated) gave MrgX1 antagonist inactive, MrgX1 allo act inactive, MrgX1 ag inactive, RGS4 inh 7.26, RGS4 act inactive, RGS4 inh valid 21.5%, RGS4 uninduced inactive and M3R basal Ca ctr inactive.
`CC1CC(C)CN(C(=O)C2CCC(CNS(=O)(=O)c3ccccc3)CC2)C1` (configuration not stated) gave MrgX1 antagonist inactive, MrgX1 allo act inactive, MrgX1 ag inactive, RGS4 inh inactive and RGS4 act inactive.
CCOC(=O)c1sc(NC(=O)c2cccs2)cc1C was read as MrgX1 antagonist inactive, MrgX1 allo act inactive, MrgX1 ag inactive, RGS4 inh inactive and RGS4 act inactive.
CC[C@@H](C)[C@@H](C(=O)N1CCN(C(=O)OC(C)(C)C)CC1)n1cc(CCCCNC(=O)OC(C)(C)C)nn1 was read as MrgX1 antagonist inactive, MrgX1 allo act inactive, MrgX1 ag inactive, RGS4 inh inactive and RGS4 act inactive.
For Cc1[nH]n(-c2ccccc2)c(=O)c1/C=N/NC(=O)C(C)C the results were MrgX1 antagonist inactive, MrgX1 allo act inactive, MrgX1 ag inactive, RGS4 inh inactive and RGS4 act inactive.
For COc1cc(C)c(Cl)cc1S(=O)(=O)NC1CC(C)(C)NC(C)(C)C1 the results were MrgX1 antagonist inactive, MrgX1 allo act inactive, MrgX1 ag inactive, RGS4 inh inactive and RGS4 act inactive.
Screening CNc1nc(N)c([N+](=O)[O-])c(Nc2ccccc2OC)n1 returned MrgX1 antagonist inactive, MrgX1 allo act inactive, MrgX1 ag inactive, RGS4 inh 11, RGS4 act inactive, RGS4 inh valid 12%, RGS4 uninduced 44% and M3R basal Ca ctr inactive.
Cc1[nH]nc(-c2ccc(O)cc2O)c1-c1nc2ccccc2s1 was read as MrgX1 antagonist inactive, MrgX1 allo act inactive, MrgX1 ag inactive, RGS4 inh 7.6, RGS4 act inactive, RGS4 inh valid 21%, RGS4 uninduced inactive and M3R basal Ca ctr 26%.
Screening CCOc1ccc(NC(=O)Nc2cnccn2)cc1 returned MrgX1 antagonist inactive, MrgX1 allo act inactive, MrgX1 ag inactive, RGS4 inh inactive and RGS4 act inactive.
Screening CCC(Sc1nc2ncccc2[nH]1)C(=O)NC1CCC(C)CC1 (configuration not stated) returned MrgX1 antagonist inactive, MrgX1 allo act inactive, MrgX1 ag inactive, RGS4 inh inactive and RGS4 act inactive.
Screening Cc1cc(NC(=O)c2c(Cl)c(C)nn2C)no1 returned MrgX1 antagonist inactive, MrgX1 allo act inactive, MrgX1 ag inactive, RGS4 inh inactive and RGS4 act inactive.
Screening COc1ccc(OC)c(-c2nc3cc4ccccc4cc3nc2-c2ccccc2)c1 returned MrgX1 antagonist inactive, MrgX1 allo act inactive, MrgX1 ag inactive, RGS4 inh 6.8, RGS4 act inactive, RGS4 inh valid 14%, RGS4 uninduced inactive and M3R basal Ca ctr 94%.
COCCCNC(=S)N(CCCN(C)C)Cc1cc2cc3c(cc2[nH]c1=O)OCCO3 was read as MrgX1 antagonist inactive, MrgX1 allo act inactive, MrgX1 ag inactive, RGS4 inh inactive, RGS4 act inactive, RGS4 inh valid inactive, RGS4 uninduced inactive and M3R basal Ca ctr inactive.
For COCCNC(=O)CN1CCN(Cc2cccc(Cl)c2)C1=O the results were MrgX1 antagonist inactive, MrgX1 allo act inactive, MrgX1 ag inactive, RGS4 inh inactive and RGS4 act inactive.
